# The list is not random: actives were taken first. Their share in the collection is about 1.5%.
# APJ antag = APJ receptor antagonism; 330,000 compounds, 0.32% hits; CHO-K1 APJ beta-arrestin complementation, luminescence; P35414; inhibition, % at 20 µM; AID 2521;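 active = inhibition above about 40% at 20 µM, limit read from the data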;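 also: cells challenged with 10 nM apelin-13 agonist together with compound; plate controls were apelin-13 plus DMSO wells for no effect and DMSO wells lacking apelin-13 for full effect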
# EBI2 antag = blocks human EBI2 receptor beta-arrestin signaling. P32249. 360,000 compounds, 0.81% hits. inhibition, % at 5 µM. EBI2 beta-arrestin recruitment, luminescence, 7a,25-OHC stimulated; in the data active = inhibition above about 38%;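 also: enzyme fragment complementation signal reports receptor beta-arrestin coupling in cells; 0% = agonist plus DMSO wells and 100% = wells without agonist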
# Target sequence (P32249 whole entry, looked up, the tested form may be a part): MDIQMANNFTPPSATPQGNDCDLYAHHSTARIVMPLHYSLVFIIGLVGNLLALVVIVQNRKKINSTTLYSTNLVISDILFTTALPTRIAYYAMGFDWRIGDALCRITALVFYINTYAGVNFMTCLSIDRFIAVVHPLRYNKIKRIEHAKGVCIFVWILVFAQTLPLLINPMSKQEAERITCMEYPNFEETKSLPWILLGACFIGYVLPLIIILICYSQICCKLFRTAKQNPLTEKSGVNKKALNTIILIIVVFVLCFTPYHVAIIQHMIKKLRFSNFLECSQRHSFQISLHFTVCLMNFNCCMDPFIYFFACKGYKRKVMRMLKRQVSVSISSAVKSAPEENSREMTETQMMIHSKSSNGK
# CCR6 antag = CCR6 (human) receptor antagonism; P51684; CHO-K1 CCR6 PathHunter beta-arrestin, luminescence, CCL20-stimulated; inhibition, % at 20 µM; 340,000 compounds, 0.49% hits; AID 493098;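 active = compounds whose inhibition of the agonist-driven luminescence signal at 20 µM reaches about 50%, limit read from the data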;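 also: cells stimulated with CCL20 at 14 nM final; plate controls were DMSO with CCL20 for no effect and DMSO without agonist for full effect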
# APJ agonist = activates the human apelin receptor APJ; CHO-K1 APJ PathHunter beta-arrestin, luminescence; 0% DMSO wells, 100% apelin; P35414; 330,000 compounds, 0.11% hits; activation, % at 20 µM;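 active = activation more than six SD over the plate average, tested at 20 µM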;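 also: 0% = DMSO alone and 100% = apelin-13 at 10 nM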
#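 Assay system: CHO-K1 APJ beta-arrestin complementation cell line / Compound: single test compound dose, 20 µM final, 1% DMSO / Times: overnight seeding, 90 min compound at 25 °C, 1 h detection / Technique: beta-gal luminescence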
# CXCR6 block = inhibitors of human CXCR6 receptor | O00574 | CHO-K1 PathHunter CXCR6 beta-arrestin, luminescence | inhibition, % at 20 µM | 360,000 compounds, 0.36% hits | AID 602244; in the data active = inhibition above about 34%, passing the limit was not always enough;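 also: antagonist mode with CXCL16 agonist at 10 nM final; 0% = 10 nM CXCL16 with DMSO and 100% = unstimulated wells without agonist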
# EBI2 antag conf = confirmation of human EBI2 receptor antagonists; inhibition, % at 5 µM; EBI2 beta-arrestin luminescence, 7a,25-OHC antagonism; AID 651997; shares compounds with EBI2 antag; 2,400 compounds, 29% hits;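 active = inhibition of at least 50%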
# EBI2 agonist = counter-screen for EBI2 antagonists: EBI2 agonist activity; shares compounds with EBI2 antag; EBI2-expressing cells, agonist mode, luminescence, 60 min; 0% vehicle, 100% 7α,25-dihydroxycholesterol control; activation, % at 5 µM; 2,400 tested, under 10 active; AID 652000;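 active = activation of at least 50%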
# bGal cs = counter-screen for EBI2 antagonists: E. coli beta-galactosidase inhibition | shares compounds with EBI2 antag | purified beta-galactosidase, luminescent Galacton Star, 15 min | inhibition, % at 5 µM | 2,400 compounds, 1% hits | AID 652176;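 active = replicate-average signal at least 3 plate SD below neutral wells, shown as high inhibition, flagging enzyme-inhibiting false positives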;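 also: 0% = DMSO wells with enzyme and 100% = wells lacking enzyme; higher means stronger loss of beta-gal luminescence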
# * hit, by the source's call; . = no result given.
SMILES,APJ antag,EBI2 antag,CCR6 antag,APJ agonist,CXCR6 block,EBI2 antag conf,EBI2 agonist,bGal cs
CC1CC(C)CN(S(=O)(=O)N2CCCC(C(=O)NCCc3ccc(Cl)cc3)C2)C1 (configuration not stated),-11,57*,22,-2,-2,52*,-1,-18
Cc1c(N=C2C=C(Br)C(=O)C(Br)=C2)c(=O)n(-c2ccccc2)n1C,-61,10,30,-1,-9,.,.,.
COc1cc(NC(=O)c2cc([N+](=O)[O-])ccc2N2CCOCC2)ccc1NC(=O)c1ccco1,-44,55*,15,-3,-2,7,-1,-4
CC(C)(C)OC(=O)C(Oc1ccccc1[N+](=O)[O-])C(=O)OC(C)(C)C,.,-5,.,.,.,.,.,.
C[C@H](CO)N1C[C@H](C)[C@H](CN(C)S(=O)(=O)c2cccc(F)c2)Oc2ncc(-c3cccc(C(=O)N(C)C)c3)cc2C1=O,.,5,.,.,5,.,.,.
C=CCC1(CC=C)CCCN1C(=O)C1CCC(=O)N(CCc2ccc(OC)cc2)C1 (configuration not stated),-20,57*,15,-1,3,40,0,7
COc1ccc(CC(=O)N2CCN(S(=O)(=O)c3ccc(Cl)s3)CC2)cc1,15,27,2,-1,2,.,.,.
CCOC(=O)c1ccc(N2N=C(C)/C(=C/C=C/c3ccco3)C2=O)cc1,23,11,-13,-6,14,.,.,.
Cc1nc2ccccc2c2oc(C(=O)N3CCN(C4CCCCC4)CC3)cc12,-48,87*,7,0,-8,77*,1,3
COc1ccc(C(=O)/C=C/c2ccc(F)cc2)c(OC(=O)c2ccc([N+](=O)[O-])cc2)c1,7,54*,6,-4,10,26,0,8
O=C(O)c1cccc([N+](=O)[O-])c1C(=O)Nc1ccc2ccccc2c1,15,-1,10,-4,-2,.,.,.
Nc1ccc2c(c1)C(=O)c1ccccc1-2,-2,-2,-1,-4,5,.,.,.
CS(=O)(=O)N(CC(=O)N1CCOCC1)c1cc(C(F)(F)F)ccc1Cl,4,-5,-4,-2,-6,.,.,.
Cc1ccc(Oc2ccc(C(=O)NC3CCSC3=O)cn2)cc1 (configuration not stated),2,49*,-21,0,1,29,-1,-12
O=C(OCCNc1ccc(C(F)(F)F)cc1[N+](=O)[O-])c1cc2ccccc2oc1=O,-3,7,4,0,1,.,.,.
CCN1CCN(C(=O)c2cc3cc(F)ccc3[nH]2)CC1,8,55*,-2,-1,5,28,1,2
Cc1onc(-c2c(Cl)cccc2Cl)c1C(=O)N1CCc2ccccc2C1,14,8,25,-6,4,.,.,.
FC(F)(F)Oc1ccccc1C(c1nnnn1C1CCCC1)N1CCN(C/C=C/c2ccccc2)CC1 (configuration not stated),.,64*,.,.,24,39,-1,-8
CC(C)(C)c1ccc(C(=O)NNC(=S)NC(=O)c2cccnc2)cc1,22,-13,27,-5,28,.,.,.
CC1CCN(C(=O)/C(=C/c2ccccc2Cl)c2ccccc2)CC1,5,-1,8,-1,2,.,.,.
Cc1cccc(NC(=O)C2CCN(C(=O)c3ccc(Cl)cc3)CC2)n1,17,46*,15,-3,16,29,-1,6
CC(C)(C)OC(=O)N1CCc2onc(-c3ccccc3[N+](=O)[O-])c2C1=O,.,-6,.,.,.,.,.,.
CCOC(=O)Cc1cc(=O)n2[nH]c(C(C)(C)C)cc2n1,-1,0,5,-1,3,.,.,.
COc1ccc(OC)c(-n2c(-c3ccc(O)cc3O)n[nH]c2=S)c1,-5,3,5,2,5,.,.,.
Cc1ccc(C)c(N2CCN(C(=O)c3csc4ccccc34)CC2)c1,19,48*,15,-5,2,32,1,3
SMILES,APJ antag,EBI2 antag,CCR6 antag,APJ agonist,CXCR6 block,EBI2 antag conf,EBI2 agonist,bGal cs
COc1cc2c(cc1OC)C(c1ccc(-c3ccc(Cl)cc3Cl)o1)=NCC2,-5,74*,-1,-1,-3,66*,-1,-17
O=C1C(=NO)C(c2ccccc2)Oc2ccccc21 (configuration not stated),.,20,13,.,2,.,.,.
C(=C\c1ccccc1)/CN1CCN(C(c2ccccc2)c2nnnn2-c2ccc3c(c2)OCCO3)CC1 (configuration not stated),.,51*,.,.,17,38,0,7
CC(NC(=O)CCCOc1ccc(Cl)cc1)c1ccccc1 (configuration not stated),0,44*,5,5,-10,10,-1,-11
CCOC(=O)c1cnn(-c2nc(-c3cccc(F)c3)cs2)c1C(F)(F)F,5,48*,9,-2,-1,43,2,3
O=C(CN1CCN(Cc2ccc(Cl)cc2)CC1)N/N=C/c1ccccc1F,13,32,8,0,-2,.,.,.
CCCNC(=O)c1cc2c(c(-c3cccc(-c4ccc(F)cc4)c3)n1)[C@H](CCO)N(S(=O)C(C)(C)C)C2 (some centres not stated),.,61*,.,.,13,19,0,-12
CCc1ccc(N2CC(C(=O)Nc3ccc(S(=O)(=O)N4CCOCC4)cc3)CC2=O)cc1 (configuration not stated),-7,52*,15,-2,-6,43,0,7
CC1=Nc2ccccc2N=C(NC(=O)CN2CCN(c3ccc(F)cc3)CC2)C1c1ccccc1 (configuration not stated),20,18,12,-1,2,.,.,.
CCc1ccc(CCC(=O)N2CCN(S(=O)(=O)c3ccc(Br)cc3)CC2)cc1,.,88*,.,.,10,52*,0,-15
COc1cccc(C(C(=O)NC2CCCCC2)N(C(=O)Cc2cccs2)c2ccc(-n3cnnn3)c(OC)c2)c1 (configuration not stated),6,10,2,-3,6,.,.,.
Cc1ccc(NC(=O)CSC(C)c2nc3ccccc3c(=O)[nH]2)cc1 (configuration not stated),-19,0,3,-4,-9,.,.,.
COc1ccc2[nH]c(=O)c(C(c3nnnn3C3CCCC3)N(C)C3CCCCC3)cc2c1 (configuration not stated),10,62*,22,-2,4,38,0,-9
COc1ccc(CCN2CC(C(=O)N(C)Cc3ccc(C)o3)CCC2=O)cc1 (configuration not stated),9,45*,10,-3,1,32,1,0
Cc1ccc(SCC(=O)NCCC2=CCCCC2)cc1,1,38*,4,-2,1,31,2,0
